Data on 9 molecules can be found in ChEMBL document CHEMBL2321821, “Inhibition of the β-carbonic anhydrases from Mycobacterium tuberculosis with C-cinnamoyl glycosides: identification of the first inhibitor with anti-mycobacterial activity” (Bioorg Med Chem Lett, 2013).

≈ marks a conversion by molar mass, not a printed value. Calls of active or inactive are those of the source. The rule behind the calls is not given here.

Biological target in one assay: not listed separately
Description: Inhibition of Mycobacterium tuberculosis Rv3273 beta-carbonic anhydrase by stopped flow assay. The essentials: (§1)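 Recombinant mtCA enzyme. CO2 hydration was followed by stopped-flow with phenol red indicator (0.02 mM) read at 557 nm, in 20 mM Hepes pH 7.5 with 20 mM Na2SO4, over 10–100 s. CO2 was 1.7–17 mM. Inhibitor was diluted in water and preincubated with enzyme 15 min at room temperature. Uncatalyzed rate subtracted; three determinations.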
For orientation: Ki means the equilibrium dissociation constant of an inhibitor or competing ligand from its target. A lower Ki goes with a stronger hold on the target. On to `CC(=O)OC[C@H]1O[C@@H](CC(=O)/C=C/c2cccc(O)c2)[C@H](OC(C)=O)[C@@H](OC(C)=O)[C@@H]1OC(C)=O`, for which the affinity, expressed as Ki, was 19 µM. This lies in the double-digit micromolar range.
On to `CC(=O)OC[C@H]1O[C@@H](CC(=O)/C=C/c2ccc(O)cc2)[C@H](OC(C)=O)[C@@H](OC(C)=O)[C@@H]1OC(C)=O`, for which affinity was put at a Ki of 13.1 µM.
Consider `O=C(/C=C/c1ccc(O)cc1)C[C@@H]1O[C@H](CO)[C@@H](O)[C@H](O)[C@H]1O`, for which the affinity, expressed as Ki, was 4.13 µM.
Same read-out and setting: to `CC(=O)OC[C@H]1O[C@@H](CC(=O)/C=C/c2cccc(O)c2)[C@H](OC(C)=O)[C@@H](OC(C)=O)[C@H]1OC(C)=O` belongs 15.6 µM; to `O=C(/C=C/c1cccc(O)c1)C[C@@H]1O[C@H](CO)[C@H](O)[C@H](O)[C@H]1O`, 3.25 µM.
`CC(=O)OC[C@H]1O[C@@H](CC(=O)/C=C/c2ccc(O)cc2)[C@H](OC(C)=O)[C@@H](OC(C)=O)[C@H]1OC(C)=O` had a Ki of 12 µM.
`O=C(/C=C/c1cccc(O)c1)C[C@@H]1O[C@H](CO)[C@@H](O)[C@H](O)[C@H]1O` showed a Ki of 6.21 µM.
Molecule `O=C(/C=C/c1ccc(O)cc1)C[C@@H]1O[C@H](CO)[C@H](O)[C@H](O)[C@H]1O` gave an inhibition constant Ki of 4.13 µM.
On the same count and under the same terms, to `Oc1ccccc1` [PHENOL] belongs 79 µM.

For another assay, the system named is Mycobacterium tuberculosis. Nature of the assay: Antimicrobial activity against Mycobacterium tuberculosis H37Rv assessed as growth inhibition at < /= 25 ug/ml after 7 days by serial twofold dilution method. Format: functional, organism-based. A digest of the protocol:
(§2)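 Broth microdilution against H37Rv in Middlebrook 7H9-ADS-G, with 0.05% Tween 80. Compounds from DMSO stock (10 mg/ml), twofold serial dilution on plate. Inoculum is a 1/25 dilution of a mid-log suspension (McFarland 1.0), ~10⁶ CFU per well. Rifampicin control; growth and sterility controls. Incubated 37 °C for 7 days. Growth read visually by turbidity; run in duplicate.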
As to `CC(=O)OC[C@H]1O[C@@H](CC(=O)/C=C/c2cccc(O)c2)[C@H](OC(C)=O)[C@@H](OC(C)=O)[C@@H]1OC(C)=O`, the “growth inhibition (GI)” value was “inactive”.
With `CC(=O)OC[C@H]1O[C@@H](CC(=O)/C=C/c2ccc(O)cc2)[C@H](OC(C)=O)[C@@H](OC(C)=O)[C@@H]1OC(C)=O`, the “growth inhibition (GI)” value was “inactive”.
The same measure, in the same setting: to `O=C(/C=C/c1ccc(O)cc1)C[C@@H]1O[C@H](CO)[C@@H](O)[C@H](O)[C@H]1O` belongs “inactive”.
`CC(=O)OC[C@H]1O[C@@H](CC(=O)/C=C/c2cccc(O)c2)[C@H](OC(C)=O)[C@@H](OC(C)=O)[C@H]1OC(C)=O`: the “growth inhibition (GI)” value was “inactive”.
On to `O=C(/C=C/c1cccc(O)c1)C[C@@H]1O[C@H](CO)[C@H](O)[C@H](O)[C@H]1O`, for which the “growth inhibition (GI)” value is “inactive”.
The same measure, in the same setting: to `CC(=O)OC[C@H]1O[C@@H](CC(=O)/C=C/c2ccc(O)cc2)[C@H](OC(C)=O)[C@@H](OC(C)=O)[C@H]1OC(C)=O` belongs “inactive”; to `O=C(/C=C/c1cccc(O)c1)C[C@@H]1O[C@H](CO)[C@@H](O)[C@H](O)[C@H]1O`, “inactive”.
Consider `O=C(/C=C/c1ccc(O)cc1)C[C@@H]1O[C@H](CO)[C@H](O)[C@H](O)[C@H]1O`, for which the “growth inhibition (GI)” value was “inactive”.

The next assay concerns Mycobacterium tuberculosis. Nature of the assay: Antimicrobial activity against Mycobacterium tuberculosis H37Rv assessed as growth inhibition at 100 ug/ml after 7 days by serial twofold dilution method. Format: functional, organism-based. A digest of the protocol:
as §2
Regarding `CC(=O)OC[C@H]1O[C@@H](CC(=O)/C=C/c2cccc(O)c2)[C@H](OC(C)=O)[C@@H](OC(C)=O)[C@@H]1OC(C)=O`, the “growth inhibition (GI)” value was “Active”.
For the molecule `CC(=O)OC[C@H]1O[C@@H](CC(=O)/C=C/c2ccc(O)cc2)[C@H](OC(C)=O)[C@@H](OC(C)=O)[C@@H]1OC(C)=O`, the “growth inhibition (GI)” value is “Active”.
With `O=C(/C=C/c1ccc(O)cc1)C[C@@H]1O[C@H](CO)[C@@H](O)[C@H](O)[C@H]1O`, the “growth inhibition (GI)” value was “Active”.
Take `CC(=O)OC[C@H]1O[C@@H](CC(=O)/C=C/c2cccc(O)c2)[C@H](OC(C)=O)[C@@H](OC(C)=O)[C@H]1OC(C)=O`: the “growth inhibition (GI)” value was “inactive”.
Regarding `O=C(/C=C/c1cccc(O)c1)C[C@@H]1O[C@H](CO)[C@H](O)[C@H](O)[C@H]1O`, the “growth inhibition (GI)” value is “Active”.
On the same count and under the same terms, to `CC(=O)OC[C@H]1O[C@@H](CC(=O)/C=C/c2ccc(O)cc2)[C@H](OC(C)=O)[C@@H](OC(C)=O)[C@H]1OC(C)=O` belongs “inactive”; to `O=C(/C=C/c1cccc(O)c1)C[C@@H]1O[C@H](CO)[C@@H](O)[C@H](O)[C@H]1O`, “inactive”.
The same measure, in the same setting: to `O=C(/C=C/c1ccc(O)cc1)C[C@@H]1O[C@H](CO)[C@H](O)[C@H](O)[C@H]1O` belongs “inactive”.

Biological target in the next assay: not listed separately
Nature of the assay: Inhibition of Mycobacterium tuberculosis Rv1284 beta-carbonic anhydrase by stopped flow assay. A digest of the protocol:
as §1
`CC(=O)OC[C@H]1O[C@@H](CC(=O)/C=C/c2cccc(O)c2)[C@H](OC(C)=O)[C@@H](OC(C)=O)[C@@H]1OC(C)=O` displayed a Ki of 2.1 µM. That is a single-digit micromolar value.
As for `CC(=O)OC[C@H]1O[C@@H](CC(=O)/C=C/c2ccc(O)cc2)[C@H](OC(C)=O)[C@@H](OC(C)=O)[C@@H]1OC(C)=O`, the affinity, expressed as Ki, was 2.9 µM.
Turning to `O=C(/C=C/c1ccc(O)cc1)C[C@@H]1O[C@H](CO)[C@@H](O)[C@H](O)[C@H]1O`, the Ki came out at 0.93 µM.
Molecule `CC(=O)OC[C@H]1O[C@@H](CC(=O)/C=C/c2cccc(O)c2)[C@H](OC(C)=O)[C@@H](OC(C)=O)[C@H]1OC(C)=O` gave a Ki of 3.8 µM.
Molecule `O=C(/C=C/c1cccc(O)c1)C[C@@H]1O[C@H](CO)[C@H](O)[C@H](O)[C@H]1O` registered a Ki of 1.16 µM. Against the preceding molecule, the Ki is about 3.3-fold lower.
For `CC(=O)OC[C@H]1O[C@@H](CC(=O)/C=C/c2ccc(O)cc2)[C@H](OC(C)=O)[C@@H](OC(C)=O)[C@H]1OC(C)=O`, the Ki came to 4.5 µM.
Same read-out and setting: to `O=C(/C=C/c1cccc(O)c1)C[C@@H]1O[C@H](CO)[C@@H](O)[C@H](O)[C@H]1O` belongs 0.14 µM; to `O=C(/C=C/c1ccc(O)cc1)C[C@@H]1O[C@H](CO)[C@H](O)[C@H](O)[C@H]1O`, 4.5 µM.
Regarding `Oc1ccccc1` [PHENOL], the Ki came out at 64 µM.

The next assay concerns Mycobacterium tuberculosis. Nature of the assay: Antimicrobial activity against Mycobacterium tuberculosis H37Rv after 30 days. Format: functional. A digest of the protocol: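 M. tuberculosis H37Rv, fresh culture, ~1 × 10³ CFU plated onto solid Middlebrook 7H11 with ADS (1/10 v/v) and glycerol (1% v/v). Compound added to molten medium in wells at chosen concentrations. Incubated 37 °C for 30 days, then inspected visually. MIC99.9% taken as the concentration giving 99.9% reduction in cell counts.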
As a reminder, the MIC is the lowest concentration that inhibits growth of the organism. Higher therefore signals weaker potency. For `CC(=O)OC[C@H]1O[C@@H](CC(=O)/C=C/c2cccc(O)c2)[C@H](OC(C)=O)[C@@H](OC(C)=O)[C@@H]1OC(C)=O`, the MIC amounted to 3.12 µg/mL (≈ 6.35 µM).
Regarding `CC(=O)OC[C@H]1O[C@@H](CC(=O)/C=C/c2ccc(O)cc2)[C@H](OC(C)=O)[C@@H](OC(C)=O)[C@@H]1OC(C)=O`, the MIC was more than 100 µg/mL.
Take `O=C(/C=C/c1cccc(O)c1)C[C@@H]1O[C@H](CO)[C@H](O)[C@H](O)[C@H]1O`: the MIC was found to be 100 µg/mL (≈ 308 µM).

Biological target in a further assay: not listed separately
Description: Inhibition of Mycobacterium tuberculosis Rv3588c beta-carbonic anhydrase by stopped flow assay. A digest of the protocol: as §1
For the molecule `CC(=O)OC[C@H]1O[C@@H](CC(=O)/C=C/c2cccc(O)c2)[C@H](OC(C)=O)[C@@H](OC(C)=O)[C@@H]1OC(C)=O`, the affinity corresponds to a Ki of 0.64 µM.
`CC(=O)OC[C@H]1O[C@@H](CC(=O)/C=C/c2ccc(O)cc2)[C@H](OC(C)=O)[C@@H](OC(C)=O)[C@@H]1OC(C)=O` yielded an inhibition constant Ki of 0.35 µM.
In turn, `O=C(/C=C/c1ccc(O)cc1)C[C@@H]1O[C@H](CO)[C@@H](O)[C@H](O)[C@H]1O` showed a Ki of 0.13 µM.
In turn, `CC(=O)OC[C@H]1O[C@@H](CC(=O)/C=C/c2cccc(O)c2)[C@H](OC(C)=O)[C@@H](OC(C)=O)[C@H]1OC(C)=O` showed a Ki of 0.87 µM.
`O=C(/C=C/c1cccc(O)c1)C[C@@H]1O[C@H](CO)[C@H](O)[C@H](O)[C@H]1O` came in with a Ki of 0.51 µM.
Consider `CC(=O)OC[C@H]1O[C@@H](CC(=O)/C=C/c2ccc(O)cc2)[C@H](OC(C)=O)[C@@H](OC(C)=O)[C@H]1OC(C)=O`, for which the affinity corresponds to a Ki of 1.15 µM.
As for `O=C(/C=C/c1cccc(O)c1)C[C@@H]1O[C@H](CO)[C@@H](O)[C@H](O)[C@H]1O`, the affinity, expressed as Ki, was 0.24 µM.
For `O=C(/C=C/c1ccc(O)cc1)C[C@@H]1O[C@H](CO)[C@H](O)[C@H](O)[C@H]1O`, the Ki amounted to 0.94 µM.

The next assay has as its system Mycobacterium tuberculosis. Nature of the assay: Antimicrobial activity against Mycobacterium tuberculosis H37Rv assessed as growth inhibition at 50 ug/ml after 7 days by serial twofold dilution method. Format: functional, organism-based. The essentials: as §2
As for `CC(=O)OC[C@H]1O[C@@H](CC(=O)/C=C/c2cccc(O)c2)[C@H](OC(C)=O)[C@@H](OC(C)=O)[C@@H]1OC(C)=O`, the “growth inhibition (GI)” value was “Active”.
As for `CC(=O)OC[C@H]1O[C@@H](CC(=O)/C=C/c2ccc(O)cc2)[C@H](OC(C)=O)[C@@H](OC(C)=O)[C@@H]1OC(C)=O`, the “growth inhibition (GI)” value was “Active”.
On the same count and under the same terms, to `O=C(/C=C/c1ccc(O)cc1)C[C@@H]1O[C@H](CO)[C@@H](O)[C@H](O)[C@H]1O` belongs “Active”; to `CC(=O)OC[C@H]1O[C@@H](CC(=O)/C=C/c2cccc(O)c2)[C@H](OC(C)=O)[C@@H](OC(C)=O)[C@H]1OC(C)=O`, “inactive”.
With `O=C(/C=C/c1cccc(O)c1)C[C@@H]1O[C@H](CO)[C@H](O)[C@H](O)[C@H]1O`, the “growth inhibition (GI)” value was “Active”.
With `CC(=O)OC[C@H]1O[C@@H](CC(=O)/C=C/c2ccc(O)cc2)[C@H](OC(C)=O)[C@@H](OC(C)=O)[C@H]1OC(C)=O`, the “growth inhibition (GI)” value is “inactive”.
With `O=C(/C=C/c1cccc(O)c1)C[C@@H]1O[C@H](CO)[C@@H](O)[C@H](O)[C@H]1O`, the “growth inhibition (GI)” value was “inactive”.
As to `O=C(/C=C/c1ccc(O)cc1)C[C@@H]1O[C@H](CO)[C@H](O)[C@H](O)[C@H]1O`, the “growth inhibition (GI)” value was “inactive”.
